From ChEMBL document CHEMBL4396943, “The tetrahydroxanthone-dimer phomoxanthone A is a strong inducer of apoptosis in cisplatin-resistant solid cancer cells” (Bioorg Med Chem, 2019)
Active and inactive are the calls of the source. The rule behind the calls is not given here.

Tests used:
MDA-MB-231 [1] = experiment: Antiproliferative activity against cisplatin-resistant human MDA-MB-231 cells assessed as reduction in cell viability incubated for 72 hrs by MTT assay; type: functional, cell-based; conditions: MDA-MB-231, 72 h
Summary of the method: (§1)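 Cells seeded overnight in 96-well plates, then exposed to increasing concentrations (compound dissolved in DMSO, diluted in medium) for the stated time. MTT (5 mg/ml in PBS) added for 15 min, formazan dissolved in DMSO, absorbance read at 544 nm minus 690 nm background. IC50 = concentration giving 50% signal decrease. At least three independent experiments in triplicate.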

A2780 [2] = experiment: Antiproliferative activity against human A2780 cells assessed as reduction in cell viability incubated for 24 hrs by MTT assay; type: functional, cell-based; conditions: A2780, 24 h; summary of the method: as §1
J82 [3] = experiment: Induction of apoptosis in human J82 cells assessed as increase in activation of caspase 3/7 at 50 uM incubated for 24 hrs by hoechst 33342 staining based fluorescence microscopy (reference value: 1.1%); type: functional
KYSE-510 = experiment: Antiproliferative activity against human KYSE-510 cells assessed as reduction in cell viability incubated for 72 hrs by MTT assay; type: functional, cell-based; conditions: KYSE-510, 72 h; summary of the method: as §1
A2780 [4] = experiment: Induction of apoptosis in human A2780 cells assessed as depolarization of mitochondrial membrane potential afer 24 hrs by TMRE staining based flow cytometry; type: functional, cell-based
Summary of the method: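 Cells seeded overnight; medium switched to FBS-free just before treatment to avoid TMRE ester cleavage. Exposure 1 h, 2 h or 24 h, then TMRE staining for 20 min. Cells trypsinized, centrifuged at 4 °C and read by flow cytometry. Medium as negative control, 20 µM CCCP as positive control. […]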

A2780 [5] = experiment: Ratio of IC50 for antiproliferative activity in human A2780 cells assessed as reduction in cell viability incubated for 24 hrs by MTT assay to IC50 for antiproliferative activity in human A2780 cells assessed as reduction in cell viability incubated for 72 hrs by MTT assay; type: functional
Summary of the method: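 MTT assay as for the viability IC50s (overnight seeding, MTT 15 min, DMSO solubilisation, 544/690 nm), with PXA incubation for 24 h versus 72 h. IC50 is the concentration giving a 50% signal decrease. At least three independent experiments.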

J82 [6] = experiment: Cell cycle arrest in cisplatin resistant human J82 cells assessed as accumulation at G1 phase at 1 uM incubated for 24 hrs by propidium iodide staining based flow cytometry (reference value: 78.1%); type: functional
Summary of the method: (§2)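 After 24 h exposure, cells washed in ice-cold PBS. About 2 million cells fixed in cold 70% ethanol at −20 °C for at least 24 h. Stained with 0.1% Triton X-100, 200 µg/ml RNase A and 20 µg/ml propidium iodide in PBS, 15 min at 37 °C in the dark. DNA content read by flow cytometry with doublet discrimination. Medium as untreated control, paclitaxel as G2/M control. Three independent experiments.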

A2780 [7] = experiment: Effect on ROS generation in human A2780 cells at 316 nM incubated for 18 hrs by H2DCFDA staining based flow cytometry; type: functional, cell-based
Summary of the method: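 Cells plated in 24-well plates (about 150,000/well) overnight, then exposed 18 h. Washed and moved to phenol red-free, serum-free RPMI-1640, then loaded with 10 µM H2DCF-DA for 30 min at 37 °C in the dark. One aliquot read directly, the other after 250 µM H2O2 for 1 h at 37 °C. DCF fluorescence read by flow cytometry. Three independent experiments.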

A2780 [8] = experiment: Induction of apoptosis in human A2780 cells assessed as depolarization of mitochondrial membrane potential incubated for 1 hr by TMRE staining based flow cytometry; type: functional, cell-based
Summary of the method: (§3)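 Cells seeded overnight; complete medium swapped for FBS-free medium just before treatment to avoid TMRE ester cleavage. Exposure to PXA for 1 h, 2 h or 24 h. TMRE staining 20 min, cells collected by trypsinisation, ΔΨm read by flow cytometry. Medium served as negative control, 20 µM CCCP as positive control. Mean ± SEM reported.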

[9] = Antiproliferative activity against human Cal27CisR cells assessed as reduction in cell viability incubated for 72 hrs by MTT assay; type: functional, cell-based; summary of the method: as §1
J82 [10] = experiment: Induction of apoptosis in human J82 cells assessed as depolarization of mitochondrial membrane potential incubated for 2 hrs by TMRE staining based flow cytometry; type: functional, cell-based; summary of the method: as §3
A2780 [11] = experiment: Reduction of H2O2-induced ROS generation in human A2780 cells at 316 nM incubated for 18 hrs by H2DCFDA staining based flow cytometry; type: functional, cell-based
Summary of the method: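 Cells plated overnight in growth medium (approx. 150,000 cells/well), exposed to compound for 18 h. Then washed with PBS and moved to phenol red-free RPMI-1640 without FBS or antibiotics. Loaded with 10 µM H2DCF-DA, 30 min, 37 °C, dark. One aliquot then given 250 µM H2O2 for 1 h at 37 °C in the dark. DCF fluorescence read by flow cytometry; three independent experiments.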

MDA-MB-231 [12] = experiment: Potency index, ratio of cisplatin IC50 to compound IC50 for antiproliferative activity in human MDA-MB-231 cells assessed as reduction in cell viability incubated for 72 hrs by MTT assay; type: functional
Summary of the method: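 Cells seeded in 96-well plates overnight, exposed 72 h to increasing concentrations. MTT (5 mg/ml) added for 15 min, formazan dissolved in DMSO, absorbance read at 544 nm with 690 nm background subtracted. IC50 is the concentration reducing signal by 50%. Three independent experiments in triplicate. CisR sublines made by weekly intermittent cisplatin exposure for 24–30 weeks.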

A2780cisR [13] = experiment: Induction of apoptosis in human A2780cisR cells assessed as depolarization of mitochondrial membrane potential at 1 uM by TMRE staining based flow cytometry; type: functional, cell-based; conditions: TDE = time-dependent effect; summary of the method: as §3
A2780cisR [14] = experiment: Induction of apoptosis in human A2780cisR cells assessed as increase in intracellular calcium level at 1 to 30 uM incubated for 30 mins by fluorimetry; type: functional, cell-based
Summary of the method: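 Cells seeded in 96-well plates overnight, washed twice with Krebs-HEPES buffer, loaded 1 h at 37 °C in the dark with Oregon Green BAPTA-1 AM (final 3 µM) and Pluronic F-127. Buffer replaced, PXA added, fluorescence at 544 nm recorded for 30 min, with or without 1 mM extracellular Ca2+. Three experiments, mean ± SEM.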

J82 [15] = experiment: Cell cycle arrest in cisplatin resistant human J82 cells assessed as accumulation at G1 phase at 10 uM incubated for 24 hrs by propidium iodide staining based flow cytometry (reference value: 78.1%); type: functional; summary of the method: as §2
J82 [16] = experiment: Induction of apoptosis in cisplatin-resistant human J82 cells assessed as nuclear condensation by measuring reduced size and increased intensity of nuclei at 30 uM incubated for 24 hrs by hoechst 33342 staining based fluorescence microscopy; type: functional, cell-based

## CC(=O)OC[C@]12Oc3c(-c4ccc(O)c5c4O[C@@]4(COC(C)=O)C(=C(O)C[C@@H](C)[C@H]4OC(C)=O)C5=O)ccc(O)c3C(=O)C1=C(O)C[C@@H](C)[C@H]2OC(C)=O [PHOMOXANTHONE A]
MDA-MB-231 [1]
  IC50: 4.37 µM
A2780 [2]; read-out: IC50
  IC50: 1440 nM
A2780 [2]; read-out: pIC50 (converted)
  IC50: 1450 nM
J82 [3]
  Activity: 60%
KYSE-510
  IC50: 760 nM
A2780 [4]
  Activity: Dose-dependent effect
A2780 [5]
  Ratio IC50: 2.5
J82 [6]
  Activity: 76.3%
A2780 [7]
  Activity: inactive
A2780 [8]
  Activity: Dose-dependent effect
A2780 [8]; A2780, 1 h
  IC50: 1010 nM
[9]
  IC50: 5.62 µM
J82 [10]
  Activity: Dose-dependent effect
J82 [10]; J82, 2 h
  IC50: 3.34 µM
A2780 [11]
  inhibition: inactive
MDA-MB-231 [12]
  Ratio IC50: 2 - 10
A2780cisR [13]
  Activity: Tde
A2780cisR [14]
  Activity: Active
J82 [15]
  Activity: 81.2%
J82 [16]
  Activity: Active
